Source: ChEMBL document CHEMBL3769308, “Melanin-Concentrating Hormone Receptor 1 Antagonists Lacking an Aliphatic Amine: Synthesis and Structure-Activity Relationships of Novel 1-(Imidazo[1,2-a]pyridin-6-yl)pyridin-2(1H)-one Derivatives” (J Med Chem, 2016)

Key:
[1] = target: T1, Melanin-concentrating hormone receptor 1 (Homo sapiens, UniProt Q99705); assay: Displacement of [125I]-MCH (4 to19 residues) from human MCHR1 expressed in CHO cell membranes after 1 hr by liquid scintillation counting analysis
T1 sequence (Q99705 whole entry, the tested form may be a part): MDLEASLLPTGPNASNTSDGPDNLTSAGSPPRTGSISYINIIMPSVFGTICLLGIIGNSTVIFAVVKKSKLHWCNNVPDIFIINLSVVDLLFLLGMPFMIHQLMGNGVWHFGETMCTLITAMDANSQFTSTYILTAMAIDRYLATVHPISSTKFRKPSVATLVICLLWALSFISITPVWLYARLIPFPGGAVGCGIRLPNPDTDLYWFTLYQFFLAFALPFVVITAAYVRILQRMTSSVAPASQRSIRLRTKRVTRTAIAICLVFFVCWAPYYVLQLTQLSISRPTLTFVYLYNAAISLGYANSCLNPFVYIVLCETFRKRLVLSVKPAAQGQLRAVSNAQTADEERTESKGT
Summary of the method: (§1)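 Membranes from MCHR1-expressing CHO cells, homogenized in NaHCO3/EDTA with protease inhibitors, 100000g pellet held at 2 mg/mL protein in 20 mM Tris-HCl pH 7.5, 5 mM EDTA, protease inhibitors.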

[2] = target: Melanin-concentrating hormone receptor 1 (Rattus norvegicus, UniProt P97639); assay: Displacement of [125I]-MCH (4 to 19 residues) from rat MCHR1 expressed in CHO cell membranes after 1 hr by liquid scintillation counting analysis; summary of the method: as §1
Melanin-concentrating hormone receptor 1 (Rattus norvegicus, UniProt P97639), sequence (P97639 whole entry, the tested form may be a part): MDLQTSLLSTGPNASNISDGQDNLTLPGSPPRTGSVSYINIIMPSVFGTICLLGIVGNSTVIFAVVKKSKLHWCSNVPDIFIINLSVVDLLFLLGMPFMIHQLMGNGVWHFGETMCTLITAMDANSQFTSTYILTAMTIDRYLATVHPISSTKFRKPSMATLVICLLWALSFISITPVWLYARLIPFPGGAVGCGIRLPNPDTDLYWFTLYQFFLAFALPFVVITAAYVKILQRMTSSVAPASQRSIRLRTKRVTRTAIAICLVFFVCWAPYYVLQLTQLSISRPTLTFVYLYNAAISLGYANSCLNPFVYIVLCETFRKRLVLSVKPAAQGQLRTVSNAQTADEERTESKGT

Rattus norvegicus [3] = assay: Anorectic activity in diet-induced obese F344/jcl rat assessed as inhibition of cumulative food intake at 1 mg/kg, po qd administered through repeated dosing for 2 weeks measured during 2 weeks of dosing relative to vehicle-treated control; format: functional; conditions: 336 h
Summary of the method: (§2)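 Male DIO F344/Jcl rats (45 weeks old) on high-fat diet since 5 weeks of age, singly housed, habituated to oral dosing with tap water, grouped by day−1 food intake and body weight. Once-daily oral dosing in 0.5% methylcellulose at 2 mL/kg for 2 weeks, 1−3 h before dark onset, 6 rats/group. Food intake measured every 2 or 3 days; body weight change as % of initial.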

Rattus norvegicus [4] = assay: Antiobesity activity in diet-induced obese F344/jcl rat assessed as reduction in body weight at 1 mg/kg, po qd administered through repeated dosing for 2 weeks measured during 2 weeks of dosing relative to vehicle-treated control; format: functional; design: scale not given: the % may be the effect or the level left; summary of the method: as §2
[5] = target: T1, Melanin-concentrating hormone receptor 1; format: functional, cell-based, CHO
[6] = Lipophilicity, log D of the compound at pH 7.4; format: physicochemical; conditions: buffer
Summary of the method: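 Chromatographic HPLC method with UV detection, estimating octanol/buffer partition at pH 7.4.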

## Cc1c(C2CC2)nc2ccc(-n3ccc(Oc4ccc(OC(F)(F)F)cc4)cc3=O)cn12
[1]
  IC50: > 1 µM
[2]
  IC50: 0.95 µM

## Cc1oc2ccc(NC(=O)COc3ccc(OC(F)(F)F)cc3)cc2c1C
[1]
  IC50: > 1 µM
[2]
  IC50: > 1 µM

## Cc1c(C2CC2)nc2ccc(-n3cccc(OCc4ccc(Cl)cc4)c3=O)cn12
[1]
  IC50: 0.99 µM
[2]
  IC50: 0.65 µM

## CC(C)CC(N(C)C)C1(c2ccc(Cl)cc2)CCC1 (stereo unspecified) [SIBUTRAMINE]
Rattus norvegicus [3]
  inhibition in vivo at 1 mg/kg: 21.5%
Rattus norvegicus [4]
  Activity: 3.4%

## Cc1c(C2CC2)nc2ccc(-n3ccc(OCc4cncnc4)cc3=O)cn12
[1]
  IC50: > 1 µM
[2]
  IC50: > 1 µM

## Cc1c(C2CC2)nc2ccc(-n3ccc4oc(-c5ccc(Cl)cc5)cc4c3=O)cn12
[1]
  IC50: 0.0068 µM
[2]
  IC50: 0.011 µM
[5]
  IC50: 0.042 µM

## Cc1c(CC#N)nc2ccc(-n3ccc(OCc4ccc(F)cc4)cc3=O)cn12
[1]
  IC50: 0.18 µM
[2]
  IC50: 0.17 µM

## Cc1c(C2CC2)nc2ccc(-n3ccc(OCc4ccc(C(C)C)cc4)cc3=O)cn12
[1]
  IC50: 0.41 µM
[2]
  IC50: 0.24 µM

## Cc1cn(-c2ccc3nc(C4CC4)c(C)n3c2)c(=O)cc1OCc1ccc(Cl)cc1
[1]
  IC50: 0.21 µM
[2]
  IC50: 0.15 µM

## Cc1nc2ccc(NC(=O)COc3ccc(OC(F)(F)F)cc3)cn2c1C
[1]
  IC50: 0.0038 µM
[2]
  IC50: 0.0078 µM

## CCc1nc2ccc(-n3ccc(OCc4ccccc4)cc3=O)cn2c1C
[1]
  IC50: 0.12 µM
[2]
  IC50: 0.12 µM

## Cc1c(C2CC2)nc2ccc(-n3ccc(OCc4ccc(Br)cc4)cc3=O)cn12
[1]
  IC50: 0.012 µM
[2]
  IC50: 0.0093 µM

## Cc1c(C2CC2)nc2ccc(-n3ccc(OCc4csc(Cl)c4)cc3=O)cn12
[1]
  IC50: 0.0077 µM
[2]
  IC50: 0.0075 µM
[5]
  IC50: 0.019 µM

## Cc1c(C#N)nc2ccc(-n3ccc(OCc4ccc(F)cc4)cc3=O)cn12
[1]
  IC50: > 1 µM
[2]
  IC50: > 1 µM

## Cc1c(C2CC2)nc2ccc(-n3ccc(OCc4ccncc4)cc3=O)cn12
[1]
  IC50: > 1 µM
[2]
  IC50: > 1 µM

## Cc1c(C2CC2)nc2ccc(-n3cnc(OCc4ccc(Cl)cc4)cc3=O)cn12
[1]
  IC50: 0.15 µM
[2]
  IC50: 0.14 µM
[6]
  logD: 2.9

## Cc1c(C2CC2)nc2ccc(-n3ccc(OCc4ccc(Cl)cn4)cc3=O)cn12
[1]
  IC50: 0.024 µM
[2]
  IC50: 0.019 µM

## COCc1nc2ccc(-n3ccc(OCc4ccc(F)cc4)cc3=O)cn2c1C
[1]
  IC50: > 1 µM
[2]
  IC50: > 1 µM

## Cc1c(C(=O)N(C)C)nc2ccc(-n3ccc(OCc4ccc(F)cc4)cc3=O)cn12
[1]
  IC50: > 1 µM
[2]
  IC50: > 1 µM
